Data from ChEMBL document CHEMBL4373711, “Development of 3,5-Dinitrophenyl-Containing 1,2,4-Triazoles and Their Trifluoromethyl Analogues as Highly Efficient Antitubercular Agents Inhibiting Decaprenylphosphoryl-β-d-ribofuranose 2'-Oxidase” (J Med Chem, 2019).
In brackets after ≈: the same amount, converted by molar mass. Activity calls are given as the source filed them. The rule behind the calls is not given here.

How the values were obtained:
[1] = tested on: Mycobacterium tuberculosis; test: Antimycobacterial activity against Mycobacterium tuberculosis H37Rv CNCTC My 331/88 after 14 days; assay type: functional; settings: H37Rv CNCTC My 331/88, 336 h
Procedure, shortened: (§1)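 M. tuberculosis strains (H37Rv and clinical MDR/XDR isolates) tested by microdilution in Šula's semisynthetic medium. Compounds were dissolved in DMSO and tested at 32 to 0.03 µM in twofold steps. Inoculum was a 1.0 McFarland suspension diluted 10-3. Plates were incubated at 37 °C and read at 14 and 21 days.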

[2] = tested on: Mycobacterium tuberculosis; test: Antimycobacterial activity against Mycobacterium tuberculosis H37Rv CNCTC My 331/88 after 21 days; assay type: functional; settings: H37Rv CNCTC My 331/88, 504 h; procedure, shortened: as §1
[3] = tested on: Mycobacterium avium; test: Antimycobacterial activity against Mycobacterium avium CNCTC My 330/88 after 14 days; assay type: functional; settings: CNCTC My 330/88, 336 h
Procedure, shortened: (§2)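 M. avium was tested by microdilution in Šula's semisynthetic medium, with compounds dissolved in DMSO and serially diluted from 1000 down to 1. Inoculum was a 1.0 McFarland suspension diluted 10-5. Plates were incubated at 37 °C and read at 14 and 21 days. […] Isoniazid and rifampicin served as standards.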

[4] = tested on: Mycobacterium avium; test: Antimycobacterial activity against Mycobacterium avium CNCTC My 330/88 after 21 days; assay type: functional; settings: CNCTC My 330/88, 504 h; procedure, shortened: as §2
[5] = tested on: Mycobacterium kansasii; test: Antimycobacterial activity against Mycobacterium kansasii CNCTC My 235/80 after 7 days; assay type: functional; settings: CNCTC My 235/80, 168 h
Procedure, shortened: (§3)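 Microdilution in Šula's semisynthetic medium; compounds in DMSO at 32–0.03 µM. Inoculum from 1.0 McFarland suspension diluted 10-4. […] Isoniazid and rifampicin as reference drugs.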

[6] = tested on: Mycobacterium kansasii; test: Antimycobacterial activity against Mycobacterium kansasii CNCTC My 235/80 after 14 days; assay type: functional; settings: CNCTC My 235/80, 336 h; procedure, shortened: as §3
[7] = tested on: Mycobacterium kansasii; test: Antimycobacterial activity against Mycobacterium kansasii CNCTC My 235/80 after 21 days; assay type: functional; settings: CNCTC My 235/80, 504 h; procedure, shortened: as §3
[8] = tested on: Mycobacterium kansasii; test: Antimycobacterial activity against Mycobacterium kansasii 6509/96 after 7 days; assay type: functional; settings: 6509/96, 168 h; procedure, shortened: as §3
[9] = tested on: Mycobacterium kansasii; test: Antimycobacterial activity against Mycobacterium kansasii 6509/96 after 14 days; assay type: functional; settings: 6509/96, 336 h; procedure, shortened: as §3
[10] = tested on: Mycobacterium kansasii; test: Antimycobacterial activity against Mycobacterium kansasii 6509/96 after 21 days; assay type: functional; settings: 6509/96, 504 h; procedure, shortened: as §3
[11] = tested on: Staphylococcus aureus; test: Antibacterial activity against Staphylococcus aureus subsp. aureus ATCC 29213 CCM 4223 at highest concentration measured after 24 to 48 hrs by alamar blue dye based broth microdilution assay; assay type: functional, organism-based
[12] = tested on: Staphylococcus aureus; test: Antibacterial activity against methicillin-resistant Staphylococcus aureus subsp. aureus ATCC 43300 CCM 4750 at highest concentration measured after 24 to 48 hrs by alamar blue dye based broth microdilution assay; assay type: functional, organism-based
[13] = tested on: Staphylococcus epidermidis; test: Antibacterial activity against Staphylococcus epidermidis at highest concentration measured after 24 to 48 hrs by alamar blue dye based broth microdilution assay; assay type: functional, organism-based
[14] = tested on: Enterococcus faecalis; test: Antibacterial activity against Enterococcus faecalis ATCC 29212 CCM 4224 at highest concentration measured after 24 to 48 hrs by alamar blue dye based broth microdilution assay; assay type: functional, organism-based
[15] = tested on: Escherichia coli; test: Antibacterial activity against Escherichia coli ATCC 25922 CCM 3954 at highest concentration measured after 24 to 48 hrs by alamar blue dye based broth microdilution assay; assay type: functional, organism-based
[16] = tested on: Klebsiella pneumoniae; test: Antibacterial activity against Klebsiella pneumoniae at highest concentration measured after 24 to 48 hrs by alamar blue dye based broth microdilution assay; assay type: functional, organism-based
[17] = tested on: Serratia marcescens; test: Antibacterial activity against Serratia marcescens at highest concentration measured after 24 to 48 hrs by alamar blue dye based broth microdilution assay; assay type: functional, organism-based
[18] = tested on: Pseudomonas aeruginosa; test: Antibacterial activity against Pseudomonas aeruginosa ATCC 27853 CCM 3955 at highest concentration measured after 24 to 48 hrs by alamar blue dye based broth microdilution assay; assay type: functional, organism-based
[19] = tested on: Candida albicans; test: Antifungal activity against Candida albicans ATCC 24433 CCM 8320 at highest concentration measured after 24 to 48 hrs by alamar blue dye based broth microdilution assay; assay type: functional, organism-based
[20] = tested on: Pichia kudriavzevii; test: Antifungal activity against Candida krusei ATCC 6258 CCM8271 at highest concentration measured after 24 to 48 hrs by alamar blue dye based broth microdilution assay; assay type: functional, organism-based
[21] = tested on: Candida parapsilosis; test: Antifungal activity against Candida parapsilosis ATCC 22019 CCM 8260 at highest concentration measured after 24 to 48 hrs by alamar blue dye based broth microdilution assay; assay type: functional, organism-based
[22] = tested on: Candida tropicalis; test: Antifungal activity against Candida tropicalis ATCC 750 CCM 8264 at highest concentration measured after 24 to 48 hrs by alamar blue dye based broth microdilution assay; assay type: functional, organism-based
[23] = tested on: Aspergillus fumigatus; test: Antifungal activity against Aspergillus fumigatus ATCC 204305 at highest concentration measured after 24 to 48 hrs by alamar blue dye based broth microdilution assay; assay type: functional, organism-based
[24] = tested on: Aspergillus flavus; test: Antifungal activity against Aspergillus flavus CCM 8363 at highest concentration measured after 24 to 48 hrs by alamar blue dye based broth microdilution assay; assay type: functional, organism-based
[25] = tested on: Lichtheimia corymbifera; test: Antifungal activity against Lichtheimia corymbifera CCM 8077 at highest concentration measured after 24 to 48 hrs by alamar blue dye based broth microdilution assay; assay type: functional, organism-based
[26] = tested on: Trichophyton interdigitale; test: Antifungal activity against Trichophyton interdigitale ATCC 9533 CCM 8377 at highest concentration measured after 72 to 120 hrs by alamar blue dye based broth microdilution assay; assay type: functional

Compound	MIC99 [1] [µM]	MIC99 [2] [µM]	MIC99 [3] [µM]	MIC99 [4] [µM]	MIC99 [5] [µM]	MIC99 [6] [µM]	MIC99 [7] [µM]	MIC99 [8] [µM]	MIC99 [9] [µM]	MIC99 [10] [µM]	Activity [11]	Activity [12]	Activity [13]	Activity [14]	Activity [15]	Activity [16]	Activity [17]	Activity [18]	Activity [19]	Activity [20]	further results
COc1ccc(-c2nnc(SCc3cc([N+](=O)[O-])cc([N+](=O)[O-])c3)n2Cc2ccccc2)cc1	4 (≈ 1.91 µg/mL)	4 (≈ 1.91 µg/mL)	250 (≈ 119 µg/mL)	250 (≈ 119 µg/mL)	4 (≈ 1.91 µg/mL)	8 (≈ 3.82 µg/mL)	8 (≈ 3.82 µg/mL)	8 (≈ 3.82 µg/mL)	8 (≈ 3.82 µg/mL)	8 (≈ 3.82 µg/mL)	inactive	inactive	inactive	inactive	inactive	inactive	inactive	inactive	inactive	inactive	Activity [21]: inactive; Activity [22]: inactive; Activity [23]: inactive; Activity [24]: inactive; Activity [25]: inactive; Activity [26]: inactive
O=[N+]([O-])c1cc(CSc2nnc(-c3ccc(O)cc3)n2Cc2ccccc2)cc([N+](=O)[O-])c1	16 (≈ 7.42 µg/mL)	16 (≈ 7.42 µg/mL)	250 (≈ 116 µg/mL)	250 (≈ 116 µg/mL)	8 (≈ 3.71 µg/mL)	16 (≈ 7.42 µg/mL)	16 (≈ 7.42 µg/mL)	8 (≈ 3.71 µg/mL)	16 (≈ 7.42 µg/mL)	16 (≈ 7.42 µg/mL)	inactive	inactive	inactive	inactive	inactive	inactive	inactive	inactive	inactive	inactive	Activity [21]: inactive; Activity [22]: inactive; Activity [23]: inactive; Activity [24]: inactive; Activity [25]: inactive; Activity [26]: inactive
CCCCCCCCCCCCn1c(SCc2ccccc2)nnc1-c1cc([N+](=O)[O-])cc([N+](=O)[O-])c1	2 (≈ 1.05 µg/mL)	4 (≈ 2.1 µg/mL)	250 (≈ 131 µg/mL)	250 (≈ 131 µg/mL)	2 (≈ 1.05 µg/mL)	4 (≈ 2.1 µg/mL)	4 (≈ 2.1 µg/mL)	2 (≈ 1.05 µg/mL)	4 (≈ 2.1 µg/mL)	4 (≈ 2.1 µg/mL)	inactive	inactive	inactive	inactive	inactive	inactive	inactive	inactive	inactive	inactive	Activity [21]: inactive; Activity [22]: inactive; Activity [23]: inactive; Activity [24]: inactive; Activity [25]: inactive; Activity [26]: inactive
CCCCCCCCCCCc1nnc(SCc2cc([N+](=O)[O-])cc([N+](=O)[O-])c2)n1Cc1ccccc1	4 (≈ 2.1 µg/mL)	4 (≈ 2.1 µg/mL)	250 (≈ 131 µg/mL)	250 (≈ 131 µg/mL)	2 (≈ 1.05 µg/mL)	4 (≈ 2.1 µg/mL)	4 (≈ 2.1 µg/mL)	2 (≈ 1.05 µg/mL)	4 (≈ 2.1 µg/mL)	8 (≈ 4.21 µg/mL)	inactive	inactive	inactive	inactive	inactive	inactive	inactive	inactive	inactive	inactive	Activity [21]: inactive; Activity [22]: inactive; Activity [23]: inactive; Activity [24]: inactive; Activity [25]: inactive; Activity [26]: inactive
